Data taken from ChEMBL document CHEMBL3400013, “Synthesis and biological activity evaluation of hydrazone derivatives based on a Tröger's base skeleton” (Bioorg Med Chem, 2015).
Activity calls are given as the source filed them. The rule behind the calls is not given here.

Assays:
Pseudomonas aeruginosa = assay: Antimicrobial activity against multidrug-resistant Pseudomonas aeruginosa A/16575 up to 200 uM after 24 to 48 hrs by broth microdilution method; type: functional, organism-based
HCT-116 [1] = assay: Selectivity index, ratio of IC50 for human MRC5 cells to IC50 for human p53-/- HCT116 cells; type: functional
CCRF-CEM [2] = assay: Cell cycle arrest in human CCRF-CEM cells assessed as accumulation at S phase at IC50 after 24 hrs by propidium iodide staining-based flow cytometry; type: functional
Method in brief: (§1)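 Cells were then fixed in 70% ethanol, washed in hypotonic citrate buffer, treated with RNase (50 µg/mL) and stained with propidium iodide. Flow cytometry used a 488 nm laser. Apoptosis was scored as the percentage of particles with propidium content below G0/G1.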

[3] = Metal chelating activity of the compound assessed as formation of Zn2+ complex by UV-vis spectrometry; type: physicochemical
MRC5 [4] = assay: Cytostatic activity against human MRC5 cells after 72 hrs by MTT assay; type: ADME, cell-based; details: MRC5, 72 h
Method in brief: (§2)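 Cells were seeded at 25,000–30,000 per well and pre-incubated for 24 h at 37°C in 5% CO2. Four-fold compound dilutions were added in duplicate and incubated for 72 h. MTT was added for 1–4 h, and formazan was dissolved in 10% aq SDS (pH 5.5) overnight at 37°C. OD was read at 540 nm. IC50 came from dose-response curves, mean ± SD of eight independent experiments.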

A549 [5] = assay: Cytostatic activity against human A549 cells after 72 hrs by MTT assay; type: functional, cell-based; details: A549, 72 h; method in brief: as §2
[6] = Cytostatic activity against human p53-/- HCT116 cells after 72 hrs by MTT assay; type: functional, cell-based; details: HCT-116, 72 h; method in brief: as §2
[7] = Metal chelating activity of the compound assessed as formation of Mg2+ complex by UV-vis spectrometry; type: physicochemical
CCRF-CEM [8] = assay: Induction of apoptosis in human CCRF-CEM cells assessed as inhibition of DNA synthesis at IC50 after 24 hrs by propidium iodide/BrdU staining by flow cytometry; type: functional; set-up: scale not given: the % may be the effect or the level left
CCRF-CEM [9] = assay: Induction of apoptosis in human CCRF-CEM cells assessed as apoptotic cells at IC50 after 24 hrs by propidium iodide staining-based flow cytometry; type: functional; method in brief: as §1
Staphylococcus aureus [10] = assay: Antimicrobial activity against methicillin-resistant Staphylococcus aureus MRSA 4591 up to 200 uM after 24 to 48 hrs by broth microdilution method; type: functional, organism-based
Candida tropicalis = assay: Antifungal activity against Candida tropicalis up to 200 uM after 24 to 48 hrs by broth microdilution method; type: functional, organism-based
CCRF-CEM [11] = assay: Induction of apoptosis in human CCRF-CEM cells assessed as inhibition of DNA synthesis at 5 times IC50 after 24 hrs by propidium iodide/BrdU staining by flow cytometry; type: functional; set-up: scale not given: the % may be the effect or the level left
HCT-116 [12] = assay: Selectivity index, ratio of IC50 for human MRC5 cells to IC50 for human HCT116 cells; type: functional
Staphylococcus aureus [13] = assay: Antimicrobial activity against Staphylococcus aureus CCM 3953 up to 200 uM after 24 to 48 hrs by broth microdilution method; type: functional, organism-based
MRC5 [14] = assay: Selectivity index, ratio of IC50 for human MRC5 cells to IC50 for human K562-TAX cells; type: functional
[15] = Cytostatic activity against human HCT116 cells after 72 hrs by MTT assay; type: functional, cell-based; details: HCT-116, 72 h; method in brief: as §2
[16] = Metal chelating activity of the compound assessed as formation of Mn2+ complex by UV-vis spectrometry; type: physicochemical
CCRF-CEM [17] = assay: Induction of apoptosis in human CCRF-CEM cells assessed as mitotic cells at IC50 after 24 hrs by pH3Ser10+ labeling-based flow cytometry; type: functional
[18] = system: Staphylococcus haemolyticus; assay: Antimicrobial activity against methicillin-resistant Staphylococcus haemolyticus A1/16568 up to 200 uM after 24 to 48 hrs by broth microdilution method; type: functional, organism-based
CCRF-CEM [19] = assay: Cell cycle arrest in human CCRF-CEM cells assessed as accumulation at G0/G1 phase at IC50 after 24 hrs by propidium iodide staining-based flow cytometry; type: functional; method in brief: as §1
[20] = Metal chelating activity of the compound assessed as formation of Ca2+ complex by UV-vis spectrometry; type: physicochemical
CCRF-CEM [21] = assay: Cell cycle arrest in human CCRF-CEM cells assessed as accumulation at G2/M phase at IC50 after 24 hrs by propidium iodide staining-based flow cytometry; type: functional; method in brief: as §1
K562 [22] = assay: Selectivity index, ratio of IC50 for human MRC5 cells to IC50 for human K562 cells; type: functional
Candida albicans = assay: Antifungal activity against Candida albicans up to 200 uM after 24 to 48 hrs by broth microdilution method; type: functional, organism-based
CCRF-CEM [23] = assay: Cell cycle arrest in human CCRF-CEM cells assessed as accumulation at G0/G1 phase at 5 times IC50 after 24 hrs by propidium iodide staining-based flow cytometry; type: functional; method in brief: as §1
[24] = Cytostatic activity against human K562-TAX cells after 72 hrs by MTT assay; type: functional, cell-based; method in brief: as §2
K562 [25] = assay: Cytostatic activity against human K562 cells after 72 hrs by MTT assay; type: functional, cell-based; details: K562, 72 h; method in brief: as §2
Escherichia coli [26] = assay: Antimicrobial activity against multidrug-resistant Escherichia coli C/16702 up to 200 uM after 24 to 48 hrs by broth microdilution method; type: functional, organism-based
[27] = Metal chelating activity of the compound assessed as formation of Ni2+ complex by UV-vis spectrometry; type: physicochemical
BJ [28] = assay: Selectivity index, ratio of IC50 for human BJ cells to IC50 for human CEM-DNR cells; type: functional
Nucleic Acid [29] = assay: Binding affinity to DNA (unknown origin) assessed as DNA intercalation by UV-visible spectrophotometry in presence of Fe3+; type: nucleic-acid assay
[30] = Cytostatic activity against human CEM-DNR cells after 72 hrs by MTT assay; type: functional, cell-based; method in brief: as §2
Nucleic Acid [31] = assay: Binding affinity to DNA (unknown origin) assessed as DNA intercalation by UV-visible spectrophotometry in presence of Co2+; type: nucleic-acid assay
BJ [32] = assay: Selectivity index, ratio of IC50 for human BJ cells to IC50 for human K562-TAX cells; type: functional
[33] = Metal chelating activity of the compound assessed as formation of Cu2+ complex by UV-vis spectrometry; type: physicochemical
CCRF-CEM [34] = assay: Induction of apoptosis in human CCRF-CEM cells assessed as inhibition of RNA synthesis at IC50 after 24 hrs by propidium iodide/BrU staining by flow cytometry; type: functional; set-up: scale not given: the % may be the effect or the level left
Nucleic Acid [35] = assay: Binding affinity to DNA (unknown origin) assessed as DNA intercalation by UV-visible spectrophotometry in presence of Zn2+; type: nucleic-acid assay
[36] = Metal chelating activity of the compound assessed as formation of Fe3+ complex by UV-vis spectrometry; type: physicochemical
[37] = Metal chelating activity of the compound assessed as formation of Cr3+ complex by UV-vis spectrometry; type: physicochemical
A549 [38] = assay: Selectivity index, ratio of IC50 for human MRC5 cells to IC50 for human A549 cells; type: functional
Escherichia coli [39] = assay: Antimicrobial activity against Escherichia coli CCM 3954 up to 200 uM after 24 to 48 hrs by broth microdilution method; type: functional, organism-based
[40] = Metal chelating activity of the compound assessed as formation of Co2+ complex by UV-vis spectrometry; type: physicochemical
BJ [41] = assay: Cytostatic activity against human BJ cells after 72 hrs by MTT assay; type: ADME, cell-based; method in brief: as §2

Compound: O=C(N/N=C/c1ccccc1O)c1ccc2c3c(ccc2c1)N1Cc2c(ccc4cc(C(=O)N/N=C/c5ccccc5O)ccc24)N(C3)C1
- Activity (Pseudomonas aeruginosa): inactive
- Ratio IC50 (HCT-116 [1]): 1.7
- Activity (CCRF-CEM [2]): 50.31%
- Activity [3]: Active
- IC50 (MRC5 [4]): 390 nM
- IC50 (A549 [5]): 980 nM
- IC50 [6]: 190 nM
- Activity [7]: Not Active
- Activity (CCRF-CEM [8]): 50.71%
- Activity (CCRF-CEM [9]): 18.07%
- Activity (Staphylococcus aureus [10]): inactive
- Activity (Candida tropicalis): inactive
- Activity (CCRF-CEM [11]): 5.94%
- Ratio IC50 (HCT-116 [12]): 0.8
- Activity (Staphylococcus aureus [13]): inactive
- Ratio IC50 (MRC5 [14]): 0.4
- IC50 [15]: 390 nM
- Activity [16]: Not Active
- Activity (CCRF-CEM [17]): 0.62%
- Activity [18]: inactive
- Activity (CCRF-CEM [19]): 30.6%
- Activity [20]: Not Active
- Activity (CCRF-CEM [21]): 19.09%
- Ratio IC50 (K562 [22]): 0.6
- Activity (Candida albicans): inactive
- Activity (CCRF-CEM [23]): 43.33%
- IC50 [24]: 830 nM
- IC50 (K562 [25]): 580 nM
- Activity (Escherichia coli [26]): inactive
- Activity [27]: Active
- Ratio IC50 (BJ [28]): 0.1
- Activity (Nucleic Acid [29]): Active
- IC50 [30]: 4250 nM
- Activity (Nucleic Acid [31]): Active
- Ratio IC50 (BJ [32]): 0.4
- Activity [33]: Active
- Activity (CCRF-CEM [34]): 59.79%
- Activity (Nucleic Acid [35]): Active
- Activity [36]: Active
- Activity [37]: Not Active
- Ratio IC50 (A549 [38]): 0.3
- Activity (Escherichia coli [39]): inactive
- Activity [40]: Active
- IC50 (BJ [41]): 270 nM

Compound: O=C(NN=C(c1ccccn1)c1ccccn1)c1ccc2c3c(ccc2c1)N1Cc2c(ccc4cc(C(=O)NN=C(c5ccccn5)c5ccccn5)ccc24)N(C3)C1
- Activity (Pseudomonas aeruginosa): inactive
- Ratio IC50 (HCT-116 [1]): 2
- Activity (CCRF-CEM [2]): 61.24%
- Activity [3]: Active
- IC50 (MRC5 [4]): 1030 nM
- IC50 (A549 [5]): 2030 nM
- IC50 [6]: 780 nM
- Activity [7]: Not Active
- Activity (CCRF-CEM [8]): 57.31%
- Activity (CCRF-CEM [9]): 12.04%
- Activity (Staphylococcus aureus [10]): inactive
- Activity (Candida tropicalis): inactive
- Activity (CCRF-CEM [11]): 55.69%
- Ratio IC50 (HCT-116 [12]): 3.4
- Activity (Staphylococcus aureus [13]): inactive
- Ratio IC50 (MRC5 [14]): 2.8
- IC50 [15]: 460 nM
- Activity [16]: Not Active
- Activity (CCRF-CEM [17]): 0.53%
- Activity [18]: inactive
- Activity (CCRF-CEM [19]): 28.27%
- Activity [20]: Not Active
- Activity (CCRF-CEM [21]): 10.49%
- Ratio IC50 (K562 [22]): 2.4
- Activity (Candida albicans): inactive
- Activity (CCRF-CEM [23]): 3.63%
- IC50 [24]: 560 nM
- IC50 (K562 [25]): 640 nM
- Activity (Escherichia coli [26]): inactive
- Activity [27]: Active
- Ratio IC50 (BJ [28]): 0.7
- Activity (Nucleic Acid [29]): Active
- IC50 [30]: 2080 nM
- Activity (Nucleic Acid [31]): Active
- Ratio IC50 (BJ [32]): 2.8
- Activity [33]: Active
- Activity (CCRF-CEM [34]): 60.37%
- Activity (Nucleic Acid [35]): Active
- Activity [36]: Active
- Activity [37]: Not Active
- Ratio IC50 (A549 [38]): 0.8
- Activity (Escherichia coli [39]): inactive
- Activity [40]: Active
- IC50 (BJ [41]): 2090 nM
